# In ChEMBL document CHEMBL1649084, “Novel trisubstituted benzimidazoles, targeting Mtb FtsZ, as a new class of antitubercular agents” (J Med Chem, 2011):
# How the values were obtained:
# [1] = tested on: Mycobacterium tuberculosis; experiment: Antimycobacterial activity against Mycobacterium tuberculosis H37Rv W210 after 24 hrs by microplate Alamar Blue assay; type: functional
# [2] = tested on: Mycobacterium tuberculosis; experiment: Antimycobacterial activity against Mycobacterium tuberculosis H37Rv NHN382 after 24 hrs by microplate Alamar Blue assay; type: functional
# Vero = experiment: Cytotoxicity against african green monkey Vero cells after 3 days by Alamar Blue assay; type: cell-based; settings: chlorocebus sabaeus, 72 h
# [3] = tested on: Mycobacterium tuberculosis; experiment: Antimycobacterial activity against Mycobacterium tuberculosis H37Rv after 24 hrs by microplate Alamar Blue assay; type: functional
# Procedure, shortened: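 MIC99 by microplate Alamar Blue: DMSO stocks serially diluted 2-fold in 96-well plates; Mtb grown in 7H9 + 10% OADC + 0.05% Tween-80, used at mid-log phase, added to OD600 0.005; 6 days at 37 °C, then AlamarBlue added and a further 24 h at 37 °C; read by colour change; triplicate.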
# [4] = molecular target: T1, Cell division protein FtsZ (Mycobacterium tuberculosis) (UniProt P9WN95); experiment: (§1) Inhibition of Mycobacterium tuberculosis FtsZ polymerization
# T1 sequence (whole entry): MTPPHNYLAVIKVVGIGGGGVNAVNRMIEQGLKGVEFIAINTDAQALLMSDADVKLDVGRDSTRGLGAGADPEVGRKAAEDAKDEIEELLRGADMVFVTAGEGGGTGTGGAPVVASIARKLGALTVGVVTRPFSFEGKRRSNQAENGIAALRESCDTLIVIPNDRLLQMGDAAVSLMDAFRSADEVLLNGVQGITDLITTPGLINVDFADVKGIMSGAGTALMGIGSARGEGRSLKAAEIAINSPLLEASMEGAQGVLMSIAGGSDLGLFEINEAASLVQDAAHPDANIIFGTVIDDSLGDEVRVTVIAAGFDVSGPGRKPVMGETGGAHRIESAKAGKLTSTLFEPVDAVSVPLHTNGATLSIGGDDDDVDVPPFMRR
# Procedure, shortened: (§2)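 90° light scattering at 30 °C, excitation/emission 400 nm. Inhibitor at various concentrations preincubated in 50 mM MES, 5 mM MgCl2, 50 mM KCl, pH 6.5 to baseline. Mtb FtsZ (15 μM) then added; polymerization started with 5 mM GTP (20 μL into 1,000 μL final); monitored 30-60 min. DMSO-matched controls.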
# [5] = molecular target: T2, Cell division protein FtsZ (Mycobacterium tuberculosis, UniProt P9WN95); experiment: as §1; procedure, shortened: as §2
# T2 sequence (P9WN95 whole entry): T1 sequence (whole entry)
Structure (SMILES),MIC99 [2] [µM],Cytotoxic concentration (Vero) [µM],MIC99 [3] [µM],MIC99 [1] [µM],further results
CCOC(=O)Nc1cc(NC(C)=O)c2[nH]c(-c3ccccc3)nc2c1,2.3,> 200,,,"MIC99 ([1]; Mycobacterium tuberculosis, H37Rv W210, 24 h, read-out: MIC99): 4.6 µM"
CCN(CC)c1cc2[nH]c(C3CCCCC3)nc2cc1NC(=O)c1ccccc1,,> 400,7.9,,Activity [4]: Dose-dependent effect; IC50 [5]: 6.21 µM
CCN(CC)c1cc2[nH]c(C3CCCCC3)nc2cc1NC(=O)c1ccc(C)cc1,,> 400,15.1,,
CCN(CC)c1cc2[nH]c(C3CCCCC3)nc2cc1NC(=O)c1ccc(Cl)cc1,,> 400,14.1,,
CCN(CC)c1cc2[nH]c(C3CCCCC3)nc2cc1NC(=O)OCc1ccccc1,,> 400,3.8,,
O=C(Nc1cc2nc(C3CCCCC3)[nH]c2cc1N1CCCC1)OCc1ccccc1,3.7,> 200,,3.7,
CCCOC(=O)Nc1cc2nc(C3CCCCC3)[nH]c2cc1N(CC)CC,,> 400,4.3,,
CCN(CC)c1cc2[nH]c(C3CCCCC3)nc2cc1NC(=O)c1ccc(OC)cc1,,> 400,7.4,,
CCCCOC(=O)Nc1cc2nc(C3CCCCC3)[nH]c2cc1N1CCCC1,1,> 200,,1,
CCCCOC(=O)Nc1cc2nc(C3CCCCC3)[nH]c2cc1N(CC)CC,,> 400,,4,"MIC99 ([2]; Mycobacterium tuberculosis, H37Rv NHN382, 24 h, read-out: MIC99): 2 µM; IC50 [5]: 7.69 µM"
C=CCCOC(=O)Nc1cc2nc(C3CCCCC3)[nH]c2cc1N(CC)CC,4.2,> 400,,4.2,
